Results reported in ChEMBL document CHEMBL4811229, “Leveraging Peptaibol Biosynthetic Promiscuity for Next-Generation Antiplasmodial Therapeutics” (J Nat Prod, 2021).
Values after ≈ are worked out from the molar mass of the structure shown. Where a SMILES comes first, the peptide text is derived from it. [ ]: non-standard residue; d: D form. The star is where a group is joined. X1 = CC(C)C[C@@H](C[N+]1=C2CCCN2CCC1)N*; Pip = O=C(O)[C@@H]1CCCCN1; Iva = CC[C@](C)(N)C(=O)O; Aib = CC(C)(N)C(=O)O; βAla = NCCC(=O)O

Assays:
[1] = test system: Plasmodium falciparum; experiment: Antiplasmodial activity against chloroquine-resistant Plasmodium falciparum FCR3 infected in human erythrocytes assessed as parasite growth inhibition; assay type: functional, organism-based; settings: FCR-3/Gambia, Erythrocyte
[2] = test system: Plasmodium falciparum; experiment: Antiplasmodial activity against chloroquine-resistant Plasmodium falciparum K1 infected in human erythrocytes assessed as parasite growth inhibition; assay type: functional, organism-based; settings: K1, Erythrocyte
[3] = test system: Plasmodium falciparum; experiment: Antiplasmodial activity against multidrug-resistant Plasmodium falciparum Dd2 infected in human A-positive erythrocytes assessed as reduction in parasitemia incubated for 72 hrs by fluorescence-based SYBR-Green-1 assay; assay type: functional, organism-based; settings: Dd2, Erythrocyte
[4] = Selectivity index, ratio of EC50 for human HepG2 cells to EC50 for antiplasmodial activity against multidrug-resistant Plasmodium falciparum Dd2 infected in human A-positive erythrocytes; assay type: toxicity, cell-based; settings: read-out: Ratio EC50
[5] = test system: HepG2; experiment: Cytotoxicity against human HepG2 cells assessed as decrease in cell viability measured after 48 hrs by MTS assay; assay type: cell-based; settings: HepG2, 48 h
Method in brief: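 After 48 h at 37 °C and 5% CO2, MTS was added for 4 h and absorbance read at 490 nm. Values were normalized to Triton X-100-lysed wells (0% growth) and untreated wells. EC50 is the mean of triplicate experiments.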

[6] = test system: Plasmodium falciparum; experiment: Antiplasmodial activity against Plasmodium falciparum assessed as parasite growth inhibition; assay type: functional

| SMILES | EC50 [1] | EC50 [2] | EC50 [3] | selectivity ratio [4] | EC50 [5] | MIC [6] |
| --- | --- | --- | --- | --- | --- | --- |
| CCCCCCC/C=C\CCCCCCCC(=O)N[C@H](C(=O)N1C[C@H](C)C[C@H]1C(=O)N[C@H](C(=O)N[C@@H](CC(N)=O)C(=O)N[C@@H](C)[C@H]1N[C@@H](CO)[C@H](O)[C@@H](CCCCCCCCCCCCC)O1)C(C)C)[C@@H](C)O | 150 nM | 150 nM |  |  |  |  |
| CCCCCCC/C=C\CCCCCCCC(=O)N[C@H](C(=O)N1C[C@H](C)C[C@H]1C(=O)N[C@H](C(=O)N[C@@H](CC(N)=O)C(N)=O)C(C)C)[C@@H](C)O (HELM PEPTIDE1{[CCCCCCC/C=C\CCCCCCCC(=O)[*:2]].T.[C[C@@H]1C[C@@H](C(=O)[*:2])N([*:1])C1].V.N.[am]}$$$$V2.0) | 150 nM | 150 nM |  |  |  |  |
| CC(=O)NC(C)(C)C(=O)N[C@@H](C)C(=O)N[C@@H](C)C(=O)N[C@@H](C)C(=O)NC(C)(C)C(=O)NC(C)(C)C(=O)N[C@@H](CCC(N)=O)C(=O)NC(C)(C)C(=O)N[C@H](C(=O)NC(C)(C)C(=O)NCC(=O)N[C@@H](CC(C)C)C(=O)NC(C)(C)C(=O)N1CCC[C@H]1C(=O)N[C@H](C(=O)NC(C)(C)C(=O)NC(C)(C)C(=O)N[C@@H](CCC(N)=O)C(=O)N[C@@H](CCC(N)=O)C(=O)N[C@H](CO)Cc1ccccc1)C(C)C)C(C)C (HELM PEPTIDE1{[ac].[Aib].A.A.A.[Aib].[Aib].Q.[Aib].V.[Aib].G.L.[Aib].P.V.[Aib].[Aib].Q.Q.[OC[C@H](Cc1ccccc1)N[*:1]]}$$$$V2.0) |  |  | 560 nM | 17 | 9280 nM |  |
| CC[C@H](C)[C@H](NC(=O)[C@H](CC(C)C)NC(=O)[C@H](CC(N)=O)NC(=O)C(C)(C)NC(C)=O)C(=O)NC(C)(C)C(=O)N1CCC[C@H]1C(=O)N[C@](C)(CC)C(=O)N[C@@H](CC(C)C)C(=O)NC(C)(C)C(=O)N1CCC[C@H]1C(=O)N[C@H](CO)CC(C)C (HELM PEPTIDE1{[ac].[Aib].N.L.I.[Aib].P.[CC[C@@](C)(N[*:1])C(=O)[*:2]].L.[Aib].P.[CC(C)C[C@@H](CO)N[*:1]]}$$$$V2.0) |  |  | 720 nM | > 35 | > 25000 nM |  |
| CC[C@H](C)[C@H](NC(=O)[C@H](C)NC(=O)[C@@H]1CCCN1C(=O)C(C)(C)NC(=O)[C@H](CC(C)C)NC(=O)[C@H](CC(N)=O)NC(=O)C(C)(C)NC(C)=O)C(=O)NC(C)(C)C(=O)N1CCC[C@H]1C(=O)NC(C)(C)C(=O)N[C@@H](CC(C)C)C(=O)NC(C)(C)C(=O)N1CCC[C@H]1C(=O)N[C@H](CO)CC(C)C (HELM PEPTIDE1{[ac].[Aib].N.L.[Aib].P.A.I.[Aib].P.[Aib].L.[Aib].P.[CC(C)C[C@@H](CO)N[*:1]]}$$$$V2.0) |  |  | 420 nM | > 60 | > 25000 nM |  |
| CC[C@H](C)[C@H](NC(=O)[C@H](CO)NC(=O)[C@@H]1CCCN1C(=O)C(C)(C)NC(=O)[C@H](CC(C)C)NC(=O)[C@H](CC(N)=O)NC(=O)C(C)(C)NC(C)=O)C(=O)NC(C)(C)C(=O)N1CCC[C@H]1C(=O)NC(C)(C)C(=O)N[C@@H](CC(C)C)C(=O)NC(C)(C)C(=O)N1CCC[C@H]1C(=O)N[C@H](CO)CC(C)C (HELM PEPTIDE1{[ac].[Aib].N.L.[Aib].P.S.I.[Aib].P.[Aib].L.[Aib].P.[CC(C)C[C@@H](CO)N[*:1]]}$$$$V2.0) |  |  | 630 nM | > 40 | > 25000 nM |  |
| CC(=O)NC(C)(C)C(=O)N[C@@H](CC(N)=O)C(=O)N[C@@H](CC(C)C)C(=O)NC(C)(C)C(=O)N1CCC[C@H]1C(=O)N[C@@H](CO)C(=O)N[C@H](C(=O)NC(C)(C)C(=O)N1CCC[C@H]1C(=O)NC(C)(C)C(=O)N[C@@H](CC(C)C)C(=O)NC(C)(C)C(=O)N1CCC[C@H]1C(=O)N[C@H](CO)CC(C)C)C(C)C (HELM PEPTIDE1{[ac].[Aib].N.L.[Aib].P.S.V.[Aib].P.[Aib].L.[Aib].P.[CC(C)C[C@@H](CO)N[*:1]]}$$$$V2.0) |  |  | 710 nM | > 35 | > 25000 nM |  |
| CC[C@@](C)(NC(=O)[C@@H]1CCCN1C(=O)C(C)(C)NC(=O)[C@@H](NC(=O)[C@H](CO)NC(=O)[C@@H]1CCCN1C(=O)C(C)(C)NC(=O)[C@H](CC(C)C)NC(=O)[C@H](CC(N)=O)NC(=O)C(C)(C)NC(C)=O)C(C)C)C(=O)N[C@@H](CC(C)C)C(=O)NC(C)(C)C(=O)N1CCC[C@H]1C(=O)N[C@H](CO)CC(C)C (HELM PEPTIDE1{[ac].[Aib].N.L.[Aib].P.S.V.[Aib].P.[CC[C@@](C)(N[*:1])C(=O)[*:2]].L.[Aib].P.[CC(C)C[C@@H](CO)N[*:1]]}$$$$V2.0) |  |  | 560 nM | > 45 | > 25000 nM |  |
| CCC(=O)CCCCC[C@@H]1NC(=O)[C@H]2CCCCN2C(=O)[C@H]([C@@H](C)CC)NC(=O)[C@H](Cc2cn(OC)c3ccccc23)NC1=O [APICIDIN] |  |  |  |  |  | 0.19 µM (≈ 0.119 µg/mL) |
| CC[C@](C)(NC(=O)[C@H](CC(C)C)NC(=O)[C@H](C)NC(=O)C(C)(C)NC(=O)[C@@H]1CCCCN1C(=O)C(C)(C)NC(=O)C(C)(C)NC(=O)CNC(=O)CCNC(=O)[C@H](CC(C)C)NC(=O)C(C)(C)NC(=O)[C@](C)(CC)NC(=O)[C@@H]1CCCCN1C(=O)C(C)(C)NC(=O)[C@@H]1CCCCN1C(C)=O)C(=O)N[C@@H](CC(C)C)C[N+]1=C2CCCN2CCC1 [EFRAPEPTIN G] (Ac-[Pip][Aib][Pip][Iva][Aib]L[βAla]G[Aib][Aib][Pip][Aib]AL[Iva]-X1) |  |  | 460 nM | > 54 | > 25000 nM |  |
